# Assay results from different studies.
# Protocols differ between the studies behind these lines.
# ADRA1A: Alpha-1A adrenergic receptor (ADRA1A, Homo sapiens, UniProt P35348)
# MAL12: Alpha-glucosidase MAL12 (MAL12, Saccharomyces cerevisiae S288c, UniProt P53341)
Compound,target,assay,conditions,inhibition
COc1cc2c3c(c1OC)-c1c(OC)ccc(Cl)c1CC3N(C)CC2 (racemic),ADRA1A,"ligand displacement, radioligand",10 µM,99%
O=c1cc(-c2ccc(O)cc2)oc2cc(O)cc(O)c12,MAL12,"enzyme activity, inhibitor, absorbance",50 µM,78.6%
COc1cc2c3c(c1OC)-c1c(OC)ccc(Br)c1CC3N(C)CC2 (stereo not shown),ADRA1A,"ligand displacement, radioligand",10 µM,95%
O=c1c(O)c(-c2ccc(O)c(O)c2)oc2cc(O)cc(O)c12,MAL12,"enzyme activity, inhibitor, absorbance",50 µM,98.7%
COc1cc(O)c2c(c1)oc(=O)c1c3cc(O)c(O)cc3oc21,MAL12,"enzyme activity, inhibitor, absorbance",128 µM,~90%
C[C@H]1O[C@H](O[C@H]2[C@H](O)[C@@H](O)[C@@H](O[C@H]3[C@H](O)[C@@H](O)C(O)O[C@@H]3CO)O[C@@H]2CO)[C@H](O)[C@@H](O)[C@@H]1N[C@H]1C=C(CO)[C@@H](O)[C@H](O)[C@H]1O (stereo partly shown),MAL12,"enzyme activity, inhibitor, absorbance",50 µM,37.9%
NC/C(=C\F)COc1cccc(Cn2c(=S)[nH]c(=O)c3[nH]cnc32)c1,"Histamine H2 receptor (HRH2, Homo sapiens, UniProt P25021)","ligand displacement, radioligand",10 µM,< 50%
CCCCCCCCCCCCCCCCCC(=O)OCC(C)(C)CC1=C(O)C(=O)c2ccccc2C1=O,MAL12,"enzyme activity, inhibitor",50 µM,> 70%
COc1cc2c3c(c1OC)-c1c(OC)ccc(N4CCOCC4)c1CC3N(C)CC2 (stereo not shown),ADRA1A,"ligand displacement, radioligand",10 µM,65%
C#Cc1cc(-c2cc(Nc3nc(N[C@@H](C)c4ccc(F)cn4)ncc3Cl)n[nH]2)ccc1C=O,"Tyrosine-protein kinase Lyn (LYN, Homo sapiens, UniProt P07948)","enzyme activity, inhibitor",0.2 µM,89.2%
CC[N+]1(C)CCc2cc(OC)c(OC)c3c2C1Cc1cccc(OC)c1-3 (stereo not shown),ADRA1A,"ligand displacement, radioligand",10 µM,13%
O=c1c(O)c(-c2ccc(O)c(O)c2)oc2c(Br)c(O)c(Br)c(O)c12,MAL12,"enzyme activity, inhibitor, absorbance",50 µM,95.8%
CCCCCCCCCCCC(=O)OCC(C)(C)CC1=C(O)C(=O)c2ccccc2C1=O,MAL12,"enzyme activity, inhibitor",50 µM,> 70%
